The values that follow come from ChEMBL document CHEMBL1151960, “(Nitrooxyacyloxy)methyl esters of aspirin as novel nitric oxide releasing aspirins” (J Med Chem, 2009).

For series [1], the system named is Aorta. Description: Vasodilatory activity in Wistar rat endothelium-denuded thoracic aortic ring assessed as inhibition of phenylephrine-induced contraction […]. It is filed as functional, tissue-based. In short, it runs like this: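 Endothelium-denuded rat aorta strips are precontracted with phenylephrine. At the plateau, cumulative concentrations of test agent in DMSO are added. Relaxation is recorded isometrically and reported as EC50 ± SEM (μM). In a separate series, 1 μM ODQ is added 5 min before contraction, giving at least 30 min of preincubation before the vasodilator. At least five experiments.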

Series [2] has as its system Aorta. Description: Vasodilatory activity in Wistar rat endothelium-denuded thoracic aortic ring assessed as inhibition of phenylephrine-induced contraction at 100 uM preincubated for 30 mins before phenylephrine addition in presence of 1 uM 1H-[1,2,4]oxadiazolo[4,3-a]quinoxalin-1-one. More on the design: scale not given: the % may be the effect or the level left. It is filed as functional.

A short description of series [3]: Chemical stability in phosphate buffer at pH 7.4 assessed as unchanged drug level at 0.5 mM after 3 hrs by RP-HPLC analysis. The class given is physicochemical. To be noted: read-out: Stability. In short, it runs like this:
(§1)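 A 0.5 mM acetonitrile solution (2 mL) is diluted to 10 mL with HCl (pH 1.0) or 50 mM phosphate buffer (pH 7.4) and held at 37 ± 0.5 °C. Aliquots are taken over time for RP-HPLC (C18 column, acetonitrile/water gradient with 0.1% TFA). Performed in triplicate.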

Series [4] can be described thus: Chemical stability in acidic medium at pH 1 assessed as unchanged drug level at 0.5 mM after 3 hrs by RP-HPLC analysis. The class given is physicochemical. To be noted: read-out: Stability. An outline of the steps: as §1
Series [5] can be described thus: Metabolic stability in human serum assessed as half life at 250 uM by RP-HPLC analysis. The class given is ADME, cell-free.
A further series deals with Serum. Nature of the series: Metabolic stability in human serum assessed as maximal amount of aspirin released at 250 uM by RP-HPLC analysis. The class given is ADME, cell-free.
Series [6] has as its system Aorta. Nature of the series: Vasodilatory activity in Wistar rat endothelium-denuded thoracic aortic ring assessed as inhibition of phenylephrine-induced contraction at 30 uM preincubated for 30 mins before phenylephrine addition in presence of 1 uM 1H-[1,2,4]oxadiazolo[4,3-a]quinoxalin-1-one. It is filed as functional. More on the design: scale not given: the % may be the effect or the level left.

Series [7] can be described thus: (§2) Antiaggregatory activity in human platelet rich plasma assessed as inhibition of collagen-induced platelet aggregation preincubated 10 mins before collagen challenge. It is filed as functional. An outline of the steps: (§3)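 Platelet-rich plasma from citrated blood spun at 210g for 20 min. Compound in 0.5% DMSO vehicle preincubated 10 min, then submaximal collagen (0.8–1.5 μg/mL). Light-transmission aggregometry with stirring at 1000 rpm, 37 °C, recorded for 10 min. Read-out is % inhibition versus vehicle control; IC50 by nonlinear regression, else % inhibition at 300 μM top concentration. At least five experiments.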

The subject of a further series is Platelet. The series is described as §2. It is filed as functional. An outline of the steps:
as §3

Series [8] can be described thus: Antiaggregatory activity in human platelet rich plasma assessed as inhibition of collagen-induced platelet aggregation at 300 uM preincubated 10 mins before collagen challenge. The class given is functional. An outline of the steps: as §3

Bounds are passed on as bounds.

For the compound `O=C(O)c1ccc(CCCO[N+](=O)[O-])cc1`, in the series with Aorta [1], the Activity entry is “Dose-dependent effect” and the EC50 is 510 nM. Also, the Activity in the series with Aorta [2] was under 50%.
For `O=C(O)CCCCCCO[N+](=O)[O-]`, in that order: “Dose-dependent effect”, 20000 nM and under 50%.
In the case of `CC(=O)Oc1ccccc1C(=O)OCOC(=O)c1ccc(OCCCO[N+](=O)[O-])cc1`, the remaining at 3 h, 500 µM in series [3] and in series [4] was 99% throughout. The Activity entry in the series with Aorta [1] was “Dose-dependent effect”; with Serum, 39.8%; in the series with Aorta [6], under 50%; in the series with Platelet, “Dose-dependent effect”. In addition, the EC50 in the series with Aorta [1] was determined as 17 nM. For the same compound, the half-life at 250 µM in [5] was found to be 3.4 min. The IC50 in series [7] came out at 138 µM.
Consider `O=C(O)CCCCCO[N+](=O)[O-]`, for which the Activity result in the series with Aorta [1] is “Dose-dependent effect”; in the series on Aorta [2], under 50%. Further, the EC50 in the series with Aorta [1] is 8300 nM.
For the compound `O=C(O)c1ccc(CC(CO[N+](=O)[O-])O[N+](=O)[O-])cc1` (centres undefined), the Activity result with Aorta [1] is “Dose-dependent effect”; in the series on Aorta [2], under 50%. The EC50 with Aorta [1] turned out to be 330 nM.
For the compound `CC(=O)Oc1ccccc1C(=O)OCOC(=O)CCCCCCO[N+](=O)[O-]`, the inhibition at 300 µM in [8] was found to be 29%. In addition, the remaining at 3 h, 500 µM in series [3] amounted to 100%; in series [4] it was 99%. Besides, the Activity entry in the series with Aorta [1] was “Dose-dependent effect”; in the series with Serum it was 17.6%; in the series on Aorta [6], under 50%; with Platelet, “Dose-dependent effect”. The EC50 with Aorta [1] was determined as 1600 nM. Further, the half-life at 250 µM in series [5] is under 1 min.
As for `CC(=O)Oc1ccccc1C(=O)O` [ASPIRIN], the remaining at 3 h, 500 µM in [3] and in series [4] was 90% in each case. In addition, the half-life at 250 µM in series [5] amounted to 63 min. In addition, the IC50 in series [7] was determined as 54 µM. In the series with Platelet, the Activity result was “Dose-dependent effect”.
As to `CC(=O)Oc1ccccc1C(=O)OCOC(=O)c1ccc(CC(CO[N+](=O)[O-])O[N+](=O)[O-])cc1` (centres undefined), the remaining at 3 h, 500 µM in series [3] and in series [4] was 99% in each case. The Activity entry with Aorta [1] is “Dose-dependent effect”; in the series with Serum, 34.2%; in the series on Aorta [6], under 50%; in the series on Platelet, “Dose-dependent effect”. In addition, in the series with Aorta [1], the EC50 stood at 52 nM. Also, the half-life at 250 µM in series [5] was 3.4 min. Also, the IC50 in series [7] is 97 µM.
As for `CC(=O)Oc1ccccc1C(=O)OCOC(=O)c1ccc(OCC(CO[N+](=O)[O-])O[N+](=O)[O-])cc1` (centres undefined), the remaining at 3 h, 500 µM in series [3] and in series [4] was 99% each time. In addition, the Activity result is “Dose-dependent effect” with Aorta [1], 22.4% in the series on Serum, under 50% with Aorta [6] and “Dose-dependent effect” with Platelet. In addition, the EC50 in the series on Aorta [1] was determined as 41 nM. Moreover, the half-life at 250 µM in series [5] amounted to 5.4 min. Besides, the IC50 in series [7] was 140 µM.
Regarding `CC(=O)Oc1ccccc1C(=O)OCOC(=O)c1ccccc1OCCCO[N+](=O)[O-]`, the remaining at 3 h, 500 µM in [3] is 98%; in [4], 99%. In addition, the Activity entry with Aorta [1] was “Dose-dependent effect”; in the series with Serum, 5%; in the series on Aorta [6], under 50%; in the series with Platelet, “Dose-dependent effect”. Further, the EC50 in the series on Aorta [1] was 4000 nM. The half-life at 250 µM in series [5] is under 1 min. For the same compound, the IC50 in series [7] came out at 163 µM.
Regarding `CC(=O)Oc1ccccc1C(=O)OCOC(=O)c1ccc([S+]([O-])CCCO[N+](=O)[O-])cc1` (centres undefined), the results for the remaining at 3 h, 500 µM in series [3] and in series [4] were 90% and 98%, respectively. The Activity result was “Dose-dependent effect” in the series with Aorta [1], 70.7% in the series with Serum, under 50% with Aorta [6] and “Dose-dependent effect” in the series with Platelet. Moreover, the EC50 with Aorta [1] came to 470 nM. In [5], the half-life at 250 µM is under 1 min. Moreover, the IC50 in [7] worked out at 72 µM.
Regarding `O=C(O)c1ccccc1OCCCO[N+](=O)[O-]`, the Activity result was “Dose-dependent effect” in the series with Aorta [1] and under 50% in the series with Aorta [2]. In addition, in the series with Aorta [1], the EC50 came out at 20000 nM.
Turning to `CC(=O)Oc1ccccc1C(=O)OC(C)OC(=O)c1ccc(SCCCO[N+](=O)[O-])cc1` (centres undefined), in [8], the inhibition at 300 µM was 27%. The values for the remaining at 3 h, 500 µM in series [3] and in [4] were 99% and 98%, respectively. Also, the Activity result with Aorta [1] is “Dose-dependent effect”; with Serum, 29.4%; in the series with Aorta [6], under 50%; in the series with Platelet, “Dose-dependent effect”. The EC50 with Aorta [1] came to 140 nM. Also, in [5], the half-life at 250 µM amounted to 4.4 min.
Take `CC(=O)Oc1ccccc1C(=O)OCOC(=O)c1cccc(OCCCO[N+](=O)[O-])c1`: the remaining at 3 h, 500 µM was 98% in series [3] and 99% in [4]. The Activity entry with Aorta [1] is “Dose-dependent effect”; with Serum it was 48.3%; in the series on Aorta [6], under 50%; in the series on Platelet, “Dose-dependent effect”. The EC50 in the series with Aorta [1] turned out to be 140 nM. Moreover, the half-life at 250 µM in series [5] was determined as 1.4 min. Besides, in [7], the IC50 stood at 100 µM.
For the compound `O=C(O)c1ccc(S(=O)(=O)CCCO[N+](=O)[O-])cc1`, in the series with Aorta [1], the Activity result was “Dose-dependent effect” and the EC50 amounted to 20000 nM. The Activity in the series with Aorta [2] was under 50%.
For the compound `CC(=O)Oc1ccccc1C(=O)OCOC(=O)c1cccc(CO[N+](=O)[O-])n1`, the remaining at 3 h, 500 µM in [3] came to 60%; in series [4], 84%. The Activity result is “Dose-dependent effect” in the series on Aorta [1], 58% with Serum, under 50% in the series on Aorta [6] and “Dose-dependent effect” in the series with Platelet. In addition, the EC50 with Aorta [1] turned out to be 820 nM. The half-life at 250 µM in [5] was under 1 min. The IC50 in series [7] worked out at 20 µM.
As for `CC(=O)Oc1ccccc1C(=O)OCOC(=O)c1ccc(CCCO[N+](=O)[O-])cc1`, the remaining at 3 h, 500 µM in [3] was 100%; in [4], 98%. The Activity entry in the series on Aorta [1] was “Dose-dependent effect”; with Serum, 65.2%; in the series on Aorta [6] it was under 50%; with Platelet, “Dose-dependent effect”. In addition, in the series with Aorta [1], the EC50 was determined as 75 nM. The half-life at 250 µM in series [5] came to 1.9 min. The IC50 in series [7] amounted to 41 µM.
On to `O=C(O)c1ccc([S+]([O-])CCCO[N+](=O)[O-])cc1` (centres undefined), for which, in the series on Aorta [1], the Activity result is “Dose-dependent effect” and the EC50 came out at 6000 nM. For the same compound, in the series on Aorta [2], the Activity is under 50%.
On to `O=C(O)c1cccc(OCCCO[N+](=O)[O-])c1`, for which, in the series on Aorta [1], the Activity result was “Dose-dependent effect” and the EC50 worked out at 3800 nM. Also, the Activity in the series with Aorta [2] is on record as under 50%.
`CC(=O)Oc1ccccc1C(=O)OCOC(=O)c1ccc(SCC(CO[N+](=O)[O-])O[N+](=O)[O-])cc1` (centres undefined): the remaining at 3 h, 500 µM in [3] and in series [4] was 98% each time. For the same compound, the Activity entry was “Dose-dependent effect” in the series on Aorta [1], 43% in the series with Serum, under 50% in the series on Aorta [6] and “Dose-dependent effect” in the series with Platelet. In addition, the EC50 in the series with Aorta [1] was determined as 100 nM. For the same compound, the half-life at 250 µM in [5] came out at 4.6 min. Further, the IC50 in [7] stood at 129 µM.
For `O=C(O)c1cccc(CO[N+](=O)[O-])n1`, the Activity result was “Dose-dependent effect” with Aorta [1] and under 50% in the series with Aorta [2]. In the series on Aorta [1], the EC50 amounted to 12000 nM.
As to `CC(=O)Oc1ccccc1C(=O)OCOC(=O)c1ccc(S(=O)(=O)CCCO[N+](=O)[O-])cc1`, the values for the remaining at 3 h, 500 µM in series [3] and in series [4] were 70% and 98%, respectively. Moreover, the Activity entry was “Dose-dependent effect” in the series with Aorta [1], 59.2% in the series on Serum, under 50% in the series on Aorta [6] and “Dose-dependent effect” with Platelet. The EC50 with Aorta [1] was determined as 360 nM. The half-life at 250 µM in series [5] was under 1 min. In addition, the IC50 in series [7] worked out at 38 µM.
Turning to `CC(=O)Oc1ccccc1C(=O)OCOC(=O)c1ccc(SCCCO[N+](=O)[O-])cc1`, the remaining at 3 h, 500 µM in series [3] and in [4] was 99% throughout. The Activity result in the series with Aorta [1] was “Dose-dependent effect”; in the series with Serum, 61.7%; with Aorta [6] it was under 50%; in the series with Platelet, “Dose-dependent effect”. Further, the EC50 in the series on Aorta [1] was found to be 150 nM. Moreover, the half-life at 250 µM in [5] was 2.4 min. Moreover, the IC50 in series [7] was found to be 45 µM.
